For experiment [1], the species on record is Homo sapiens. The experiment can be described thus: Selectivity index, ratio of Ki of GFP-tagged Y4R in human HEK293T cells to Ki GFP-tagged Y1R in human HEK293T cells. It counts as cell-based. In outline:
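Ratio of mean Ki values, Y4/Y1, from whole-cell competition binding in tetracycline-induced 293TR Y1-GFP or Y4-GFP cells. Tracer was 100 nM (sCy5)-[Lys²Arg⁴]-BVD15, added after 5 min competitor preincubation, then 30 min at 37 °C, with imaging read-out.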

In experiment [2] the target is T1, Neuropeptide Y receptor type 4 (Homo sapiens, UniProt P50391). The experiment can be described thus: Agonist activity at Y4R in human HEK293T cells assessed as increase in beta-arrestin recruitment incubated for 60 mins by Hoechst 33342 dye based fluorescence analysis. On the technique in general: Arrestin recruitment assays detect the binding of arrestin to an activated receptor.

For experiment [3], the target named is T2, Neuropeptide Y receptor type 1 (Homo sapiens, UniProt P25929).
T2 sequence (P25929 whole entry): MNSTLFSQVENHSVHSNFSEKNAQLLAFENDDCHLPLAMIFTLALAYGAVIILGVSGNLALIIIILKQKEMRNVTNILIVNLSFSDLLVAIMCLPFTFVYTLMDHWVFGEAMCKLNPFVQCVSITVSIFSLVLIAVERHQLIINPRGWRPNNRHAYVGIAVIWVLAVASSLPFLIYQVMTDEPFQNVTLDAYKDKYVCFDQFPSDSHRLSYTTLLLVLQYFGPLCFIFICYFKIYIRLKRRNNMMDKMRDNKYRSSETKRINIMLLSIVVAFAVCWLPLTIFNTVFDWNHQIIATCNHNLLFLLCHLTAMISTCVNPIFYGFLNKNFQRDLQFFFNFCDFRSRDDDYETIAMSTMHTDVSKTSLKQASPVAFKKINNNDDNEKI
Briefly: Displacement of (sCy5)-[Lys2 Arg4]-BVD15 from GFP-tagged Y1R in human HEK293T cells assessed as inhibitory constant incubated for 5 mins followed by (sCy5)-[Lys2 Arg4]-BVD15 addition and measured after 30 mins by fluorescence based assay. It counts as cell-based.

The target in experiment [4] is T1, Neuropeptide Y receptor type 4. Briefly: Agonist activity at Y4R in human HEK293T cells assessed as increase in beta-arrestin recruitment incubated for 60 mins by Hoechst 33342 dye based fluorescence analysis relative to pancreatic polypeptide.
For experiment [5] the target is unchanged. Briefly: Displacement of (sCy5)-[Lys2 Arg4]-BVD15 from GFP-tagged Y4R in human HEK293T cells assessed as inhibitory constant incubated for 5 mins followed by (sCy5)-[Lys2 Arg4]-BVD15 addition and measured after 30 mins by fluorescence based assay. It counts as cell-based. The method in brief:
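Competitors (10^-10–10^-6 M) added in HBSS/0.1% BSA with H33342 for 5 min, then 100 nM final (sCy5)-[Lys²Arg⁴]-BVD15 for 30 min at 37 °C. Washed and imaged confocally; granule counts per cell. Non-specific binding with 100 nM PP.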

Positions of bridges follow the written chain, without caps; N, C: chain ends. Non-standard residues stand in square brackets, D forms with d. Residues, ends and D or L forms follow the SMILES beside them. Chains are numbered I, II in the order given. Orn = NCCC[C@H](N)C(=O)O; Dab = NCC[C@H](N)C(=O)O; Dap = NC[C@H](N)C(=O)O

T1 sequence (P50391 whole entry): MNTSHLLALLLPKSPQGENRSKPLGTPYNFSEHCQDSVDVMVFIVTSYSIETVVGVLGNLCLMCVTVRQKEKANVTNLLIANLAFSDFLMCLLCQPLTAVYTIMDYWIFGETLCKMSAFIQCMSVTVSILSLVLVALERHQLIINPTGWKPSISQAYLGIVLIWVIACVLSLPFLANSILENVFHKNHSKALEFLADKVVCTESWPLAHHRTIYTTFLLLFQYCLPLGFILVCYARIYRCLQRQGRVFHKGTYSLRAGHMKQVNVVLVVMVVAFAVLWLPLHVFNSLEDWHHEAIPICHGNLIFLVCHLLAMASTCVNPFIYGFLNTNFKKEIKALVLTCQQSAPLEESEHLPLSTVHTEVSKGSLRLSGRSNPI

The EC50 is the concentration giving half of the maximal effect. As usually defined, the Ki is the dissociation constant of the complex between target and ligand, obtained from inhibition or displacement. For the compound `CC[C@H](C)[C@H](N)C(=O)N[C@H]1CCC(=O)NCCCC[C@@H](C(=O)N[C@@H](Cc2ccc(O)cc2)C(=O)N[C@@H](CCCNC(=N)N)C(=O)N[C@@H](CC(C)C)C(=O)N[C@@H](CCCNC(=N)N)C(=O)N[C@@H](Cc2ccc(O)cc2)C(N)=O)NC(=O)[C@@H]2CCCN2C(=O)[C@@H](NC(=O)[C@@H](N)[C@@H](C)CC)CCC(=O)NCCCC[C@@H](C(=O)N[C@@H](Cc2ccc(O)cc2)C(=O)N[C@@H](CCCNC(=N)N)C(=O)N[C@@H](CC(C)C)C(=O)N[C@@H](CCCNC(=N)N)C(=O)N[C@@H](Cc2ccc(O)cc2)C(N)=O)NC(=O)[C@@H]2CCCN2C1=O` (I: H-IEPKYRLRY-NH2 / II: H-IEPKYRLRY-NH2; amide I:2-II:4, I:4-II:2), in experiment [1], the Ratio Ki came out at 6.3. Moreover, in experiment [2], the EC50 was 23.4 nM. For the same compound, the Ki is 25.1 nM in experiment [3] and 158 nM in experiment [5]. In experiment [4], the Rmax worked out at 56.4%.

With `CC[C@H](C)[C@H](N)C(=O)N[C@H]1CCC(=O)NCC[C@@H](C(=O)N[C@@H](Cc2ccc(O)cc2)C(=O)N[C@@H](CCCNC(=N)N)C(=O)N[C@@H](CC(C)C)C(=O)N[C@@H](CCCNC(=N)N)C(=O)N[C@@H](Cc2ccc(O)cc2)C(N)=O)NC(=O)[C@@H]2CCCN2C(=O)[C@@H](NC(=O)[C@@H](N)[C@@H](C)CC)CCC(=O)NCC[C@@H](C(=O)N[C@@H](Cc2ccc(O)cc2)C(=O)N[C@@H](CCCNC(=N)N)C(=O)N[C@@H](CC(C)C)C(=O)N[C@@H](CCCNC(=N)N)C(=O)N[C@@H](Cc2ccc(O)cc2)C(N)=O)NC(=O)[C@@H]2CCCN2C1=O` (I: H-IEP[Dab]YRLRY-NH2 / II: H-IEP[Dab]YRLRY-NH2; amide I:2-II:4, I:4-II:2), in experiment [1], the Ratio Ki amounted to 19. Besides, the concentration for a half-maximal effect (EC50) in experiment [2] is 30.2 nM. Moreover, the Ki was 8.13 nM in experiment [3] and 155 nM in experiment [5]. The Rmax in experiment [4] stood at 43.8%.

With `CC[C@H](C)[C@H](N)C(=O)N[C@H]1CCC(=O)NC[C@@H](C(=O)N[C@@H](Cc2ccc(O)cc2)C(=O)N[C@@H](CCCNC(=N)N)C(=O)N[C@@H](CC(C)C)C(=O)N[C@@H](CCCNC(=N)N)C(=O)N[C@@H](Cc2ccc(O)cc2)C(N)=O)NC(=O)[C@@H]2CCCN2C(=O)[C@@H](NC(=O)[C@@H](N)[C@@H](C)CC)CCC(=O)NC[C@@H](C(=O)N[C@@H](C)C(=O)N[C@@H](CCCNC(=N)N)C(=O)N[C@@H](CC(C)C)C(=O)N[C@@H](CCCNC(=N)N)C(=O)N[C@@H](Cc2ccc(O)cc2)C(N)=O)NC(=O)[C@@H]2CCCN2C1=O` (I: H-IEP[Dap]ARLRY-NH2 / II: H-IEP[Dap]YRLRY-NH2; amide I:2-II:4, I:4-II:2), the Ratio Ki in experiment [1] was determined as 269. The concentration giving a half-maximal response (EC50) in experiment [2] is 37.2 nM. For the same compound, the Ki in experiment [3] was 2.34 nM; in experiment [5], 631 nM. Moreover, the Rmax in experiment [4] was 52.3%.

On to `CC[C@H](C)[C@H](N)C(=O)N[C@H]1CCC(=O)NC[C@@H](C(=O)N[C@@H](Cc2ccc(O)cc2)C(=O)N[C@@H](CCCNC(=N)N)C(=O)N[C@@H](CC(C)C)C(=O)N[C@@H](C)C(=O)N[C@@H](Cc2ccc(O)cc2)C(N)=O)NC(=O)[C@@H]2CCCN2C(=O)[C@@H](NC(=O)[C@@H](N)[C@@H](C)CC)CCC(=O)NC[C@@H](C(=O)N[C@@H](Cc2ccc(O)cc2)C(=O)N[C@@H](C)C(=O)N[C@@H](CC(C)C)C(=O)N[C@@H](CCCNC(=N)N)C(=O)N[C@@H](Cc2ccc(O)cc2)C(N)=O)NC(=O)[C@@H]2CCCN2C1=O` (I: H-IEP[Dap]YALRY-NH2 / II: H-IEP[Dap]YRLAY-NH2; amide I:2-II:4, I:4-II:2), for which the Ratio Ki in experiment [1] came out at 32. For the same compound, the inhibition constant Ki is 31.6 nM in experiment [3] and 912 nM in experiment [5]. Also, the Rmax in experiment [4] was -9.5%.

In the case of `CC[C@H](C)[C@H](N)C(=O)N[C@H]1CCC(=O)NC[C@@H](C(=O)N[C@@H](Cc2ccc(O)cc2)C(=O)N[C@@H](CCCNC(=N)N)C(=O)N[C@@H](CC(C)C)C(=O)N[C@@H](CCCNC(=N)N)C(=O)N[C@@H](Cc2ccc(O)cc2)C(N)=O)NC(=O)[C@@H]2CCCN2C(=O)[C@@H](NC(=O)[C@@H](N)[C@@H](C)CC)CCC(=O)NC[C@@H](C(=O)N[C@@H](Cc2ccc(O)cc2)C(=O)N[C@@H](CCCNC(=N)N)C(=O)N[C@@H](C)C(=O)N[C@@H](CCCNC(=N)N)C(=O)N[C@@H](Cc2ccc(O)cc2)C(N)=O)NC(=O)[C@@H]2CCCN2C1=O` (I: H-IEP[Dap]YRARY-NH2 / II: H-IEP[Dap]YRLRY-NH2; amide I:2-II:4, I:4-II:2), the Ratio Ki in experiment [1] was 427. In addition, the concentration giving a half-maximal response (EC50) in experiment [2] was 12.9 nM. For the same compound, the inhibition constant Ki in experiment [3] is 0.275 nM; in experiment [5] it was 129 nM. Further, the Rmax in experiment [4] came out at 48.2%.

Consider `CC[C@H](C)[C@H](N)C(=O)N[C@H]1CCC(=O)NC[C@@H](C(=O)N[C@@H](Cc2ccc(O)cc2)C(=O)N[C@@H](CCCNC(=N)N)C(=O)N[C@@H](CC(C)C)C(=O)N[C@@H](CCCNC(=N)N)C(=O)N[C@@H](Cc2ccc(O)cc2)C(N)=O)NC(=O)[C@@H]2CCCN2C(=O)[C@@H](NC(=O)[C@@H](N)[C@@H](C)CC)CCC(=O)NC[C@@H](C(=O)N[C@@H](Cc2ccc(O)cc2)C(=O)N[C@@H](CCCNC(=N)N)C(=O)N[C@@H](CC(C)C)C(=O)N[C@@H](C)C(=O)N[C@@H](Cc2ccc(O)cc2)C(N)=O)NC(=O)[C@@H]2CCCN2C1=O` (I: H-IEP[Dap]YRLAY-NH2 / II: H-IEP[Dap]YRLRY-NH2; amide I:2-II:4, I:4-II:2), for which the Ratio Ki in experiment [1] is 427. For the same compound, the EC50 in experiment [2] is 5.13 nM. The Ki is 0.363 nM in experiment [3] and 170 nM in experiment [5]. In addition, the Rmax in experiment [4] was found to be 50.2%.

Regarding `CC[C@H](C)[C@H](N)C(=O)N[C@H]1CCC(=O)NC[C@@H](C(=O)N[C@@H](Cc2ccc(O)cc2)C(=O)N[C@@H](CCCNC(=N)N)C(=O)N[C@@H](CC(C)C)C(=O)N[C@@H](CCCNC(=N)N)C(=O)N[C@@H](Cc2ccc(O)cc2)C(N)=O)NC(=O)[C@@H]2CCCN2C(=O)[C@@H](NC(=O)[C@@H](N)[C@@H](C)CC)CCC(=O)NC[C@@H](C(=O)N[C@@H](Cc2ccc(O)cc2)C(=O)N[C@@H](CCCNC(=N)N)C(=O)N[C@@H](CC(C)C)C(=O)N[C@@H](CCCNC(=N)N)C(=O)N[C@@H](C)C(N)=O)NC(=O)[C@@H]2CCCN2C1=O` (I: H-IEP[Dap]YRLRA-NH2 / II: H-IEP[Dap]YRLRY-NH2; amide I:2-II:4, I:4-II:2), the Ratio Ki in experiment [1] is 676. Besides, the EC50 in experiment [2] was 6.76 nM. For the same compound, the results for the inhibition constant (Ki) in experiment [3] and in experiment [5] were 0.257 nM and 174 nM, respectively. In addition, the Rmax in experiment [4] was determined as 55.2%.

With `CC[C@H](C)[C@H](N)C(=O)N[C@H]1CCC(=O)NC[C@@H](C(=O)N[C@@H](Cc2ccc(O)cc2)C(=O)N[C@@H](CCCN=C(N)N)C(=O)N[C@@H](CC(C)C)C(=O)N[C@@H](CCCN=C(N)N)C(=O)N[C@@H](Cc2ccc(O)cc2)C(N)=O)NC(=O)[C@@H]2CCCN2C(=O)[C@@H](NC(=O)[C@@H](N)[C@@H](C)CC)CCC(=O)NC[C@@H](C(=O)N[C@@H](Cc2ccc(O)cc2)C(=O)N[C@@H](CCCN=C(N)N)C(=O)N[C@@H](CC(C)C)C(=O)N[C@@H](CCCN=C(N)N)C(=O)N[C@@H](Cc2ccc(O)cc2)C(N)=O)NC(=O)[C@@H]2CCCN2C1=O` (I: H-IEP[Dap]YRLRY-NH2 / II: H-IEP[Dap]YRLRY-NH2; amide I:2-II:4, I:4-II:2), in experiment [1], the Ratio Ki was in the range of 87 to 141. In addition, the EC50 in experiment [2] was 11.2 to 37.2 nM. The results for the Ki in experiment [3] and in experiment [5] were 0.295 to 1.02 nM and 41.7 to 89.1 nM, respectively. For the same compound, the Rmax in experiment [4] is 21.8 to 36.1%.

With `CC[C@H](C)[C@H](N)C(=O)N[C@H]1CCC(=O)NCCC[C@@H](C(=O)N[C@@H](Cc2ccc(O)cc2)C(=O)N[C@@H](CCCNC(=N)N)C(=O)N[C@@H](CC(C)C)C(=O)N[C@@H](CCCNC(=N)N)C(=O)N[C@@H](Cc2ccc(O)cc2)C(N)=O)NC(=O)[C@@H]2CCCN2C(=O)[C@@H](NC(=O)[C@@H](N)[C@@H](C)CC)CCC(=O)NCCC[C@@H](C(=O)N[C@@H](Cc2ccc(O)cc2)C(=O)N[C@@H](CCCNC(=N)N)C(=O)N[C@@H](CC(C)C)C(=O)N[C@@H](CCCNC(=N)N)C(=O)N[C@@H](Cc2ccc(O)cc2)C(N)=O)NC(=O)[C@@H]2CCCN2C1=O` (I: H-IEP[Orn]YRLRY-NH2 / II: H-IEP[Orn]YRLRY-NH2; amide I:2-II:4, I:4-II:2), the Ratio Ki in experiment [1] came out at 4.9. Besides, the 50% effective concentration (EC50) in experiment [2] is 4.27 nM. Moreover, the Ki was 12.9 nM in experiment [3] and 63.1 nM in experiment [5]. Besides, in experiment [4], the Rmax worked out at 33%.

Source of the values: ChEMBL document CHEMBL4402612, “Heterodimeric Analogues of the Potent Y1R Antagonist 1229U91, Lacking One of the Pharmacophoric C-Terminal Structures, Retain Potent Y1R Affinity and Show Improved Selectivity over Y4R” (J Med Chem, 2020).
